A short description of series [1]: Selectivity index, ratio of CC50 for MDCK cells to IC50 for Influenza A virus (A/Vietnam/1194/2004(H5N1)). In kind it is functional.
Series [2] is described as follows: Cytotoxicity against MDCK cells after 72 hrs by MTT assay. The following applies: dog. The series is classed as cell-based, Canis lupus familiaris. Put shortly:
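Uninfected MDCK cells were assayed by MTT. CC50 is the concentration causing 50% cell death. Values are the average of three separate experiments.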
(Tetrazolium assays rely on reduction of a dye to a coloured formazan, in cell work by metabolically active cells.)

A short description of series [3]: Antiviral activity against Influenza A virus (A/Vietnam/1194/2004(H5N1)) infected in MDCK cells assessed as inhibition of viral replication after 2 to 3 days by crystal violet staining-based plaque reduction assay. The series is classed as functional, cell-based. Background: In a plaque reduction assay, fewer plaques than in the control indicate reduced infectivity or spread.

The target in series [4] is Neuraminidase (Influenza A virus) (UniProt B4URF0). Description: Inhibition of Influenza A virus H5N1 neuraminidase up to 20 ug/ml by fluorescence spectrophotometric analysis.
For another series, the system named is Influenza A virus. In words: Inhibition of Influenza A virus H5N1 hemagglutinin adsorption to chicken RBC at 100 ug/ml by two-fold dilution method. Put shortly:
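Hemagglutination inhibition assay using H5 standard antigen and antiserum. Compounds were tested in serial 2-fold dilutions from 100 to 0.098 µg/ml.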

Series [5] is described as follows: cells. In kind it is functional, Influenza A virus (A/Vietnam/1194/2004(H5N1)). The following applies: Influenza A virus, MDCK, 2 h.
A short description of series [6]: cells. In kind it is functional, Influenza A virus (A/Vietnam/1194/2004(H5N1)). Conditions: Influenza A virus, MDCK, 2 h. This is another data set of the same source.

Calls of active or inactive are those of the source. The rule behind the calls is not given here. Bounds are passed on as bounds.

The record followed here is ChEMBL document CHEMBL3286302, “Design, synthesis and biological evaluation of small molecular polyphenols as entry inhibitors against H(5)N(1)” (Bioorg Med Chem Lett, 2014).

For orientation: CC50 means the concentration that lowers cell viability or growth by half. For orientation: IC50 means the midpoint of a concentration-inhibition curve. For orientation: inhibition means the drop in the measured response relative to a control, in per cent.

Sequence of Neuraminidase (Influenza A virus) (B4URF0 as listed by the source): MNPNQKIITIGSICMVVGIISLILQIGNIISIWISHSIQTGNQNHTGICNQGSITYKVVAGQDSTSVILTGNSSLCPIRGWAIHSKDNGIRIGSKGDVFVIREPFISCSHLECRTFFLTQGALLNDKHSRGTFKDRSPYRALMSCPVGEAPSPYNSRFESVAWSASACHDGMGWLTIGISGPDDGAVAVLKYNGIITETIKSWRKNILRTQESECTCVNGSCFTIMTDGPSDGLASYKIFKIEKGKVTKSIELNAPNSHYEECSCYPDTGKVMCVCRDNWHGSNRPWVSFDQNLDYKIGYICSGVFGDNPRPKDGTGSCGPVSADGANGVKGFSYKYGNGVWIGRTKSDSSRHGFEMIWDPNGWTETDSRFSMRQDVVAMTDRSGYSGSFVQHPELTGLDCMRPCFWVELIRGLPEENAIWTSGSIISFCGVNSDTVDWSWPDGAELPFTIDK

Turning to `CCOC(=O)c1ccc(O)c(O)c1`, in series [1], the “Ratio CC50/IC50” value is reported as more than 10.55. Further, the CC50 at 72 h in series [2] was more than 170 µM. The IC50 in series [3] worked out at 16.1 µM.

For `COC(=O)[C@H](Cc1ccccc1)NC(=O)c1ccc(O)c(O)c1`, the CC50 at 72 h in series [2] is more than 106 µM.

In the case of `COC(=O)[C@H](CC(C)C)NC(=O)c1ccc(O)c(O)c1`, the inhibition entry (in series [4]; with Influenza A virus) was “inactive” in each case. The “Ratio CC50/IC50” value in series [1] is more than 5.33. In addition, the inhibition at 30 µM in the series “cells [5]” is more than 50%; in “cells [6]”, 20%. Also, the CC50 at 72 h in series [2] is more than 119 µM. Besides, the IC50 in series [3] is 22.2 µM.

Turning to `CC(C)OC(=O)CCc1ccc(O)c(O)c1`, the “Ratio CC50/IC50” value in series [1] is listed as more than 10.16. The same molecule gave a CC50 at 72 h in series [2] of more than 198 µM. For the same molecule, the IC50 in series [3] amounted to 19.5 µM.

Molecule `COC(=O)CCc1ccc(OC)c(OC)c1` returned a CC50 at 72 h in series [2] of more than 149 µM.

Regarding `COC(=O)Cc1ccc(O)c(O)c1`, the “Ratio CC50/IC50” value in series [1] is reported as more than 8.7. In addition, in series [2], the CC50 at 72 h was more than 170 µM. The IC50 in series [3] was determined as 19.5 µM.

Take `COC(=O)[C@H](Cc1ccccc1)NC(=O)Cc1ccc(O)c(O)c1`: the CC50 at 72 h in series [2] was more than 170 µM.

Consider `OCc1ccc(O)c(O)c1`, for which the inhibition entry (in series [4]; in the series with Influenza A virus) was “inactive” each time. Further, the “Ratio CC50/IC50” value in series [1] is given as more than 80.15. Also, the inhibition at 30 µM came to 100% in “cells [5]” and 20% in the series “cells [6]”. In series [2], this molecule displayed a CC50 at 72 h of more than 143 µM. Further, in series [3], the IC50 came out at 1.78 µM.

Regarding `COC(=O)c1ccc(O)c(O)c1` [METHYL PROTOCATECHUATE], in series [1], the “Ratio CC50/IC50” value is reported as more than 10.02. In addition, the CC50 at 72 h in series [2] is more than 183 µM. Also, the IC50 in series [3] came out at 18.3 µM.

In the case of `COC(=O)[C@H](CC(C)C)NC(=O)Cc1ccc(O)c(O)c1`, the “Ratio CC50/IC50” value in series [1] is more than 4.38. In series [2], this molecule had a CC50 at 72 h of more than 183 µM. Besides, the IC50 in series [3] stood at 41.8 µM.

Regarding `CC(C)OC(=O)Cc1ccc(O)c(O)c1`, in series [1], the “Ratio CC50/IC50” value is more than 9.77. Further, in series [2], the CC50 at 72 h is more than 149 µM. Further, in series [3], the IC50 came to 15.2 µM.

For the molecule `COC(=O)CCc1ccc(O)c(O)c1`, the “Ratio CC50/IC50” value in series [1] was more than 10.01. For the same molecule, in series [2], the half-maximal cytotoxic concentration (CC50) at 72 h was more than 238 µM. In addition, the IC50 in series [3] is 23.8 µM.

For `CCOC(=O)CCc1ccc(O)c(O)c1`, in series [1], the “Ratio CC50/IC50” value is given as more than 10.08. In series [2], this molecule returned a CC50 at 72 h of more than 216 µM. In addition, in series [3], the IC50 amounted to 21.5 µM.

`COC(=O)c1ccc(OC)c(OC)c1` [VERATRIC ACID METHYL ESTER] had a CC50 at 72 h in series [2] of more than 170 µM.

`CCOC(=O)Cc1ccc(O)c(O)c1`: the “Ratio CC50/IC50” value in series [1] is recorded as more than 9.41. In series [2], this molecule had a CC50 at 72 h of more than 159 µM. For the same molecule, in series [3], the IC50 is 16.9 µM.

The molecule `COC(=O)Cc1ccc(OC)c(OC)c1` gave a CC50 at 72 h in series [2] of more than 159 µM.

Take `CC(=O)N[C@H]1[C@H]([C@H](O)[C@H](O)CO)OC(C(=O)O)=C[C@@H]1NC(=N)N` [ZANAMIVIR]: the “Ratio CC50/IC50” value in series [1] is more than 113.64. The molecule also had a CC50 at 72 h in series [2] of more than 100 µM. Moreover, the IC50 in series [3] is 0.88 µM.

Regarding `CC(C)OC(=O)c1ccc(O)c(O)c1`, the inhibition result (in series [4]; in the series with Influenza A virus) was “inactive” each time. Also, the “Ratio CC50/IC50” value in series [1] is listed as more than 10.65. The inhibition at 30 µM in “cells [5]” is more than 50%; in the series “cells [6]”, 20%. The molecule also gave a CC50 at 72 h in series [2] of more than 159 µM. Also, the IC50 in series [3] came to 14.9 µM.

Turning to `NC12CC3CC(CC(C3)C1)C2` [AMANTADINE], the “Ratio CC50/IC50” value in series [1] came out at 20.27. For the same molecule, it took 219 µM to reach half-maximal cytotoxicity in series [2] (CC50 at 72 h). For the same molecule, the IC50 in series [3] was 10.8 µM.
